Data from ChEMBL document CHEMBL4350961, “Discovery of Pyrrolo[3,2- d]pyrimidin-4-one Derivatives as a New Class of Potent and Cell-Active Inhibitors of P300/CBP-Associated Factor Bromodomain” (J Med Chem, 2019).

What was measured:
MEF [1] = test: Effect on Nr4a3 gene expression in MEF cells at 2.5 uM measured after 48 hrs by RNA-sequencing analysis relative to control; assay type: functional, Mus musculus
Method in brief: (§1)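 Mouse embryonic fibroblasts treated 48 h; negative-control enantiomer at 2.5 µM, DMSO as blank. Total RNA extracted with TRIzol, checked by NanoDrop, then RNA-seq with n = 3 per set. Genes called changed at >1.5-fold with p < 0.05 against blank.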

MEF [2] = test: Effect on Clec5a gene expression in MEF cells at 2.5 uM measured after 48 hrs by RNA-sequencing analysis relative to control; assay type: functional, Mus musculus; method in brief: as §1
MEF [3] = test: Effect on Lonrf3 gene expression in MEF cells at 2.5 uM measured after 48 hrs by RNA-sequencing analysis relative to control; assay type: functional, Mus musculus; method in brief: as §1
MEF [4] = test: Effect on Myh3 gene expression in MEF cells at 2.5 uM measured after 48 hrs by RNA-sequencing analysis relative to control; assay type: functional, Mus musculus; method in brief: as §1
MEF [5] = test: Effect on Unc5a gene expression in MEF cells at 2.5 uM measured after 48 hrs by RNA-sequencing analysis relative to control; assay type: functional, Mus musculus; method in brief: as §1
MEF [6] = test: Effect on Srcin1 gene expression in MEF cells at 2.5 uM measured after 48 hrs by RNA-sequencing analysis relative to control; assay type: functional, Mus musculus; method in brief: as §1
MEF [7] = test: Effect on H60b gene expression in MEF cells at 2.5 uM measured after 48 hrs by RNA-sequencing analysis relative to control; assay type: functional, Mus musculus; method in brief: as §1
MEF [8] = test: Effect on Acod1 gene expression in MEF cells at 2.5 uM measured after 48 hrs by RNA-sequencing analysis relative to control; assay type: functional, Mus musculus; method in brief: as §1
MEF [9] = test: Effect on Ttbk1 gene expression in MEF cells at 2.5 uM measured after 48 hrs by RNA-sequencing analysis relative to control; assay type: functional, Mus musculus; method in brief: as §1
MEF [10] = test: Effect on Gabra4 gene expression in MEF cells at 2.5 uM measured after 48 hrs by RNA-sequencing analysis relative to control; assay type: functional, Mus musculus; method in brief: as §1
MEF [11] = test: Effect on Dmrta2 gene expression in MEF cells at 2.5 uM measured after 48 hrs by RNA-sequencing analysis relative to control; assay type: functional, Mus musculus; method in brief: as §1
MEF [12] = test: Effect on Celsr1 gene expression in MEF cells at 2.5 uM measured after 48 hrs by RNA-sequencing analysis relative to control; assay type: functional, Mus musculus; method in brief: as §1
MEF [13] = test: Effect on Bmp3 gene expression in MEF cells at 2.5 uM measured after 48 hrs by RNA-sequencing analysis relative to control; assay type: functional, Mus musculus; method in brief: as §1
MEF [14] = test: Effect on Mpz gene expression in MEF cells at 2.5 uM measured after 48 hrs by RNA-sequencing analysis relative to control; assay type: functional, Mus musculus; method in brief: as §1
MEF [15] = test: Effect on Fmn2 gene expression in MEF cells at 2.5 uM measured after 48 hrs by RNA-sequencing analysis relative to control; assay type: functional, Mus musculus; method in brief: as §1
MEF [16] = test: Effect on Gm3173 gene expression in MEF cells at 2.5 uM measured after 48 hrs by RNA-sequencing analysis relative to control; assay type: functional, Mus musculus; method in brief: as §1
MEF [17] = test: Effect on S100a8 gene expression in MEF cells at 2.5 uM measured after 48 hrs by RNA-sequencing analysis relative to control; assay type: functional, Mus musculus; method in brief: as §1
MEF [18] = test: Effect on Slc26a7 gene expression in MEF cells at 2.5 uM measured after 48 hrs by RNA-sequencing analysis relative to control; assay type: functional, Mus musculus; method in brief: as §1
MEF [19] = test: Effect on Prrg3 gene expression in MEF cells at 2.5 uM measured after 48 hrs by RNA-sequencing analysis relative to control; assay type: functional, Mus musculus; method in brief: as §1
MEF [20] = test: Effect on P2rx6 gene expression in MEF cells at 2.5 uM measured after 48 hrs by RNA-sequencing analysis relative to control; assay type: functional, Mus musculus; method in brief: as §1
MEF [21] = test: Effect on Kcnk10 gene expression in MEF cells at 2.5 uM measured after 48 hrs by RNA-sequencing analysis relative to control; assay type: functional, Mus musculus; method in brief: as §1
MEF [22] = test: Effect on LL6 gene expression in MEF cells at 2.5 uM measured after 48 hrs by RNA-sequencing analysis relative to control; assay type: functional, Mus musculus; method in brief: as §1
MEF [23] = test: Effect on Cttnbp2 gene expression in MEF cells at 2.5 uM measured after 48 hrs by RNA-sequencing analysis relative to control; assay type: functional, Mus musculus; method in brief: as §1
MEF [24] = test: Effect on Zfp551 gene expression in MEF cells at 2.5 uM measured after 48 hrs by RNA-sequencing analysis relative to control; assay type: functional, Mus musculus; method in brief: as §1
MEF [25] = test: Effect on plekhb1 gene expression in MEF cells at 2.5 uM measured after 48 hrs by RNA-sequencing analysis relative to control; assay type: functional, Mus musculus
Method in brief: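 MEF cells treated for 48 h with test compound, with (S,S) enantiomer at 2.5 µM as negative control and DMSO as blank; total RNA (TRIzol, n = 3 per set) analysed by RNA-seq; genes counted as changed at >1.5-fold, p < 0.05, relative to blank control.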

[26] = target: T1, Histone acetyltransferase KAT2B (Homo sapiens, UniProt Q92831); test: Binding affinity to human N-terminal His-tagged PCAF by isothermal titration calorimetry
Target sequence in this assay (Q92831 whole entry): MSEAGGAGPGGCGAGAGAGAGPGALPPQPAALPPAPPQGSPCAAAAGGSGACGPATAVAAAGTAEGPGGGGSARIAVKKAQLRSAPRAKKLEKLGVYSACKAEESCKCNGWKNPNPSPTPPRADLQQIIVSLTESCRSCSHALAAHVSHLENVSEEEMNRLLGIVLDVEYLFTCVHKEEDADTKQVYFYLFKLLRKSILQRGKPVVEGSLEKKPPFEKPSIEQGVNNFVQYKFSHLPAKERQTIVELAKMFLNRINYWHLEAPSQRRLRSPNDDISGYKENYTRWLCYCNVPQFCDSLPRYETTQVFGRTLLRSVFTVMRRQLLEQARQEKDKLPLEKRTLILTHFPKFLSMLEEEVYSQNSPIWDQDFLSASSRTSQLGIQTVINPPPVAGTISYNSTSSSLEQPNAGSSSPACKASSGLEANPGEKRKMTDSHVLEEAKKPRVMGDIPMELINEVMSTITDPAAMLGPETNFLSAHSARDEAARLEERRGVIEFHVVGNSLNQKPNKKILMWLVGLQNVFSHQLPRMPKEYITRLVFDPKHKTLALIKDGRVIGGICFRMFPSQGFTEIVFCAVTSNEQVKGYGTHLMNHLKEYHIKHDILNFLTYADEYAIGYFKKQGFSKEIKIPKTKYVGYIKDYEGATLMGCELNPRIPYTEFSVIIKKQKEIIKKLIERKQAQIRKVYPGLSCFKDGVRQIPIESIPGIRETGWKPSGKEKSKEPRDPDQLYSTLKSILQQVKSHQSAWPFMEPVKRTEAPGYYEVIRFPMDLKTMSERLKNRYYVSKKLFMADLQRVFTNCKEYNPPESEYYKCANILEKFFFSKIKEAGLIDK

MEF [27] = test: Effect on Tnfsf15 gene expression in MEF cells at 2.5 uM measured after 48 hrs by RNA-sequencing analysis relative to control; assay type: functional, Mus musculus; method in brief: as §1
MEF [28] = test: Effect on Snhg11 gene expression in MEF cells at 2.5 uM measured after 48 hrs by RNA-sequencing analysis relative to control; assay type: functional, Mus musculus; method in brief: as §1
MEF [29] = test: Effect on Guca1a gene expression in MEF cells at 2.5 uM measured after 48 hrs by RNA-sequencing analysis relative to control; assay type: functional, Mus musculus; method in brief: as §1
MEF [30] = test: Effect on Hpgd gene expression in MEF cells at 2.5 uM measured after 48 hrs by RNA-sequencing analysis relative to control; assay type: functional, Mus musculus; method in brief: as §1
MEF [31] = test: Effect on Aatk gene expression in MEF cells at 2.5 uM measured after 48 hrs by RNA-sequencing analysis relative to control; assay type: functional, Mus musculus; method in brief: as §1
MEF [32] = test: Effect on Tnnt2 gene expression in MEF cells at 2.5 uM measured after 48 hrs by RNA-sequencing analysis relative to control; assay type: functional, Mus musculus; method in brief: as §1
MEF [33] = test: Effect on Tfap4 gene expression in MEF cells at 2.5 uM measured after 48 hrs by RNA-sequencing analysis relative to control; assay type: functional, Mus musculus; method in brief: as §1
MEF [34] = test: Effect on Pyhin1 gene expression in MEF cells at 2.5 uM measured after 48 hrs by RNA-sequencing analysis relative to control; assay type: functional, Mus musculus; method in brief: as §1
MEF [35] = test: Effect on Erbb3 gene expression in MEF cells at 2.5 uM measured after 48 hrs by RNA-sequencing analysis relative to control; assay type: functional, Mus musculus; method in brief: as §1
MEF [36] = test: Effect on Plekhg4 gene expression in MEF cells at 2.5 uM measured after 48 hrs by RNA-sequencing analysis relative to control; assay type: functional, Mus musculus; method in brief: as §1
[37] = target: T1, Histone acetyltransferase KAT2B; test: Binding affinity to human N-terminal His-tagged PCAF assessed as change in melting temperature at 10 uM by SYPRO orange dye-based fluorescence assay
Method in brief: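 Thermal shift with His-tagged human bromodomain at 2 μM final in 10 mM HEPES pH 7.5, 500 mM NaCl. Compound at 10 μM final with 0.1% DMSO; SYPRO Orange at 1:1000. Equilibrated 3 min at 25 °C, then heated from 25 to 95 °C at 1 °C/min. Melting temperature shift taken from fluorescence; at least duplicate.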
Target sequence in this assay (Q92831 whole entry, looked up): as the sequence (Q92831 whole entry) above

MEF [38] = test: Effect on Erv3 gene expression in MEF cells at 2.5 uM measured after 48 hrs by RNA-sequencing analysis relative to control; assay type: functional, Mus musculus; method in brief: as §1

Compound	fold change (FC) (MEF [1])	fold change (FC) (MEF [2])	fold change (FC) (MEF [3])	fold change (FC) (MEF [4])	fold change (FC) (MEF [5])	fold change (FC) (MEF [6])	fold change (FC) (MEF [7])	fold change (FC) (MEF [8])	fold change (FC) (MEF [9])	fold change (FC) (MEF [10])	fold change (FC) (MEF [11])	fold change (FC) (MEF [12])	fold change (FC) (MEF [13])	fold change (FC) (MEF [14])	fold change (FC) (MEF [15])	fold change (FC) (MEF [16])	fold change (FC) (MEF [17])	fold change (FC) (MEF [18])	fold change (FC) (MEF [19])	fold change (FC) (MEF [20])	further results
CN1C[C@H](Nc2nc3cc[nH]c3c(=O)n2C)C[C@H](c2ccc3c(c2)OCCO3)C1	>1.5	>1.5	>1.5	>1.5	>1.5	>1.5	>1.5	>1.5	>1.5	>1.5	>1.5	>1.5	>1.5	>1.5	>1.5	>1.5	>1.5	>1.5	>1.5	>1.5	fold change (FC) (MEF [21]): >1.5; fold change (FC) (MEF [22]): >1.5; fold change (FC) (MEF [23]): >1.5; fold change (FC) (MEF [24]): >1.5; fold change (FC) (MEF [25]): >1.5; Kd [26]: 78 nM; fold change (FC) (MEF [27]): >1.5; fold change (FC) (MEF [28]): >1.5; fold change (FC) (MEF [29]): >1.5; fold change (FC) (MEF [30]): >1.5; fold change (FC) (MEF [31]): >1.5; fold change (FC) (MEF [32]): >1.5; fold change (FC) (MEF [33]): >1.5; fold change (FC) (MEF [34]): >1.5; fold change (FC) (MEF [35]): >1.5; fold change (FC) (MEF [36]): >1.5; ΔTm [37]: 9.5 °C; fold change (FC) (MEF [38]): >1.5
CN1C[C@@H](Nc2nc3cc[nH]c3c(=O)n2C)C[C@@H](c2ccc3c(c2)OCCO3)C1	>1.5	>1.5	>1.5	>1.5	>1.5	>1.5	>1.5	>1.5	>1.5	>1.5	>1.5	>1.5	>1.5	>1.5	>1.5	>1.5	>1.5	>1.5	>1.5	>1.5	fold change (FC) (MEF [21]): >1.5; fold change (FC) (MEF [22]): >1.5; fold change (FC) (MEF [23]): >1.5; fold change (FC) (MEF [24]): >1.5; fold change (FC) (MEF [25]): >1.5; Kd [26]: > 10000 nM; fold change (FC) (MEF [27]): >1.5; fold change (FC) (MEF [28]): >1.5; fold change (FC) (MEF [29]): >1.5; fold change (FC) (MEF [30]): >1.5; fold change (FC) (MEF [31]): >1.5; fold change (FC) (MEF [32]): >1.5; fold change (FC) (MEF [33]): >1.5; fold change (FC) (MEF [34]): >1.5; fold change (FC) (MEF [35]): >1.5; fold change (FC) (MEF [36]): >1.5; ΔTm [37]: 0.7 °C; fold change (FC) (MEF [38]): >1.5
